From PubChem BioAssay
A selection: hits, their analogues and other compounds. The true share with any hit is near 3.5%.
MrgX1 antagonist: blocks BAM8-22 activation of human MrgX1 receptor; MRGX1-HEK293 calcium flux, Fluo-4, BAM8-22 antagonism; active compounds read low; B-score at 10 µM; 1.3% of 310,000 active; AID 588676;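 active = calcium-response B-score plate-corrected more than 3 library SD below zero, starting fluorescence within 5 deviations, no agonist response on first addition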;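 also: peak minus trough fluorescence over baseline after final BAM8-22 challenge near maximal dose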
RGS4 act: RGS4 potentiation or activation | 0.92% of 310,000 active | HEK293 M3R/inducible RGS4, carbachol calcium flux Fluo4; active compounds read low | B-score at 10 µM | AID 463111;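 active = B-score of the integrated calcium signal more than 4 SD below the library mean, with starting fluorescence not abnormally high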;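 also: negative B-score means reduced calcium response which marks RGS4 activation or potentiation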
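test system = HEK293 cells with stable M3R and inducible RGS4 | schedule = recording 10 s baseline at 1 Hz, 100 s post-agonist | technique = Fluo4-AM (2 µM) calcium-flux fluorescence, kinetic read | measure = Agonist-evoked peak-minus-minimum fluorescence over baseline, integrated ratio, B score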
RGS4 inh: human RGS4 inhibition; P49798; B-score at 10 µM; HEK293 M3R/RGS4 inducible, Fluo-4 calcium flux; active compounds read high; triggered by carbachol at its EC20; 0.45% of 310,000 active;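 active = B-score, a plate-corrected calcium signal, over three deviations above library mean, with baseline fluorescence within five deviations of library mean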;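 also: RGS4 expression induced by doxycycline in cells with stable M3 receptor; B-score is computed from the integrated fluorescence ratio over baseline after carbachol; higher B-score means a larger calcium signal and so more RGS4 inhibition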
Target sequence (P49798 whole entry, looked up): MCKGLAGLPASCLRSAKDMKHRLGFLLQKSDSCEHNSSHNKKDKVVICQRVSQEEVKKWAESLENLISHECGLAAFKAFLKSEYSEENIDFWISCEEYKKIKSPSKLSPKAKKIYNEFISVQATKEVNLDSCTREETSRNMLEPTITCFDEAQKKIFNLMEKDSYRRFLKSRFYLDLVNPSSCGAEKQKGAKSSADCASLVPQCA
MrgX1 allo act: human MrgX1 positive allosteric modulation, primary screen; AID 588675; B-score at 10 µM; MrgX1-HEK293, Fluo-4 calcium flux, FDSS; active compounds read high; 0.63% of 310,000 active; Q96LB2;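 active = plate-corrected calcium response at least 3 library SD above typical, normal starting fluorescence, not activating the receptor alone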;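 also: compound read alongside a low EC10 to EC30 dose of BAM8-22 agonist; peak minus trough fluorescence over baseline measured at the second addition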
MrgX1 ag: human MrgX1 receptor agonism, primary screen; Q96LB2; MrgX1-HEK293 cells, Fluo-4 calcium fluorescence, agonist mode; active compounds read high; B-score at 10 µM; 0.44% of 310,000 active; AID 588627;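 active = calcium response B-score plate-corrected fluorescence ratio at least 3 library SD, with starting fluorescence B-score inside 5 SD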
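Test system: HEK293 cells stably expressing human MrgX1 receptor; Input: fifteen thousand cells per well; Dosing: compound delivered in addition one of three; Schedule: overnight seeding, then 1 h dark dye loading; Technique: Fluo-4 NW calcium fluorescence; Measure: B-scored fluorescence response ratio; Controls: positive and negative controls per plate.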
MrgX1 ant reconf: reconfirmed antagonist of human MrgX1 receptor signaling; shares compounds with MrgX1 antagonist; MrgX1-HEK293, BAM8-22 calcium flux, Fluo-4; active compounds read low; remaining BAM8-22 calcium response % of control (active compounds read low), % at 10 µM; 19% of 2,300 active;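 active = remaining agonist calcium response no higher than 100% minus 3 SD of agonist-only control wells, with starting fluorescence near control levels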;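 also: agonist BAM8-22 given at a near maximal EC90 to ECmax level; peak minus minimum fluorescence divided by baseline after agonist addition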
HEK293 Ca flux: activity in parental HEK293 cells lacking MrgX1; shares compounds with MrgX1 antagonist; Fluo-4 calcium fluorescence, FDSS; fluorescence ratio F(max-min)/F0 at 10 µM; 2% of 4,000 active;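 active = duplicate-averaged calcium fluorescence ratio at least three times the standard deviation of buffer wells, a nonspecific response in parental cells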
HEK293 Ca counter: counter-screen for MrgX1 allosteric activators: effect in parental HEK293 cells; shares compounds with MrgX1 antagonist; AID 624114; 0.4% of 4,000 active; fluorescence ratio F(max-min)/F0 at 10 µM; parental HEK293 calcium flux, Fluo-4 fluorescence ratio; active compounds read high;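 active = calcium fluorescence ratio, averaged over duplicates, at least 3 SD of the buffer-well ratio, meaning a nonspecific response in receptor-free cells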;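 also: untransfected parental HEK293 lacking MrgX1 used as counterscreen for MrgX1 allosteric activators; fluorescence change taken during the second addition on a kinetic imager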
HEK293 Ca cntr2: MrgX1 activator counter-screen hit in parental HEK293 cells. shares compounds with MrgX1 antagonist. Fluo-4 calcium fluorescence (FDSS); active compounds read high. fluorescence ratio F(max-min)/F0 at 10 µM. 8.7% of 4,000 active. AID 624115;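 active = calcium fluorescence ratio at least three times the spread of buffer wells, meaning a non-specific response in parental cells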
An asterisk follows results filed as active; i = inactive; / = no result shown.

SMILES	MrgX1 antagonist	RGS4 act	RGS4 inh	MrgX1 allo act	MrgX1 ag	MrgX1 ant reconf	HEK293 Ca flux	HEK293 Ca counter	HEK293 Ca cntr2
Cc1cc(-c2nnc3n2CCCCC3)c(C)n1-c1ccccc1	-4.7*	i	i	i	i	i	i	i	i
O=C(Cc1c(F)cccc1Cl)Nc1ccon1	-6.5*	i	i	i	i	i	i	i	i
CC(C)[N+]1(C)[C@@H]2CC[C@H]1CC(OC(=O)C(CO)c1ccccc1)C2 (stereo partly drawn)	i	i	i	i	i	/	/	/	/
Cc1nc2cc(NC(=O)c3ccco3)ccc2n1C	i	i	i	i	i	/	/	/	/
FC(F)(F)c1cc(N2CCN(Cc3ccccc3)CC2)c2ccccc2n1	i	i	i	i	i	/	/	/	/
O=C(CSc1ccc(-c2ccc(Br)cc2)nn1)NC1CCCC1	i	i	i	i	i	/	/	/	/
Cc1ccccc1NC(=O)C1C2CCCCC21 (stereo not drawn)	i	i	i	i	i	/	/	/	/
CCOc1ccc(C(=O)NCc2ccccc2)cc1Br	-5.4*	i	i	i	i	85%*	i	i	i
Cc1nn(C)c(-c2n[nH]c(=S)n2-c2ccccc2)c1Cl	-4.7*	i	i	i	i	i	i	i	i
CCOc1ccc(S(=O)(=O)Nc2cc(Cl)ccc2O)cc1	-4.6*	i	i	i	i	85%*	i	i	i
c1ccc(-c2nc(-c3ccncc3)no2)cc1	-7.6*	i	i	i	i	i	i	i	i
Cc1nc2ccc(NC(=O)Cc3ccc(Br)cc3)cc2s1	i	i	i	i	i	/	/	/	/
O=S(=O)(NC1c2cccc3cccc(c23)C1N1CCNCC1)c1ccc(Cl)cc1 (stereo not drawn)	-5.8*	i	i	i	i	84%*	i	i	i
Cc1ccc2nc(-c3ccc(N4C(=N)SC5CS(=O)(=O)CC54)cc3)sc2c1 (stereo not drawn)	-7.3*	i	i	i	i	85%*	i	i	i
C=CCn1c(-c2ccccc2)nc(=S)c2c1CCCC2	i	i	i	i	i	/	/	/	/
O=C(c1ccc(S(=O)(=O)N2CCCCC2)cc1)N1CCCC(C(F)(F)F)C1 (stereo not drawn)	i	i	i	i	i	/	/	/	/
O=C(Nc1ccc(Br)cc1)c1ccc(F)c(S(=O)(=O)NCc2cccs2)c1	-5.3*	i	i	i	i	i	i	i	47*
O=C(COc1ccccc1)Nc1nnc(-c2ccccc2Cl)o1	-7.9*	i	i	i	i	i	i	i	i
O=C(NCCc1ccc(Cl)cc1)C1CCN(S(=O)(=O)N2CCCC2)CC1	-5.7*	i	i	i	i	i	i	i	i
CCCN(CCC)S(=O)(=O)c1ccc(C(=O)Nc2nc(-c3ccccc3)c(C(=O)OCC)s2)cc1	i	i	i	i	i	/	/	/	/
CCOC(=O)C1CCN(c2ncnc3c2cnn3-c2ccc(Cl)cc2)CC1	i	i	i	i	i	/	/	/	/
